ChEMBL document CHEMBL1148546, “3-Arylpiperazinylethyl-1H-pyrrolo[2,3-d]pyrimidine-2,4(3H,7H)-dione derivatives as novel, high-affinity and selective alpha(1)-adrenoceptor ligands” (Bioorg Med Chem Lett, 2006)

What was measured:
[1] = species on record: Homo sapiens; assay: Selectivity for 5HT1A over adrenergic alpha-1 receptor
Outline: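 Selectivity is the ratio of Ki at 5-HT1A, D1 or D2 to Ki at α1. Ki values are means (±SD) of three separate experiments.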

[2] = target: T1, Alpha-1A adrenergic receptor (Rattus norvegicus) (UniProt P43140); assay: Antagonistic activity at ADRA1A in isolated rat prostatic vas deferens; assay type: functional, tissue-based
T1 sequence (whole entry): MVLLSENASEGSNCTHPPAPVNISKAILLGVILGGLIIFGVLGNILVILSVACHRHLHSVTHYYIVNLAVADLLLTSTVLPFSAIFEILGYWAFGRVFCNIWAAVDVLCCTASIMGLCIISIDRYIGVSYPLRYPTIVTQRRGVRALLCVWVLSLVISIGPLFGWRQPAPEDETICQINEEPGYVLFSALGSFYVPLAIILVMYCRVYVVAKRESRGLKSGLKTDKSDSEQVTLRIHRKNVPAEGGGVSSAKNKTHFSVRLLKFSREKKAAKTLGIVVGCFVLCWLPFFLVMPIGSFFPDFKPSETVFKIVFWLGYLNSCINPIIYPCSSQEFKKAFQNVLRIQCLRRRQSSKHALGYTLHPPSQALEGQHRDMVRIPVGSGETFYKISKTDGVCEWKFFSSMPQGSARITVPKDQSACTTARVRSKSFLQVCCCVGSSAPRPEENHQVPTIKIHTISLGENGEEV
Outline: (§1)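 Antagonism in isolated rat tissues: prostatic vas deferens (α1A), spleen (α1B), thoracic aorta (α1D). Each compound tested at a single concentration, and each concentration was investigated at least four times. pKb was calculated by the van Rossum method. pA2 was derived from Arunlakshana–Schild plots. WB4101 was used as the standard.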

[3] = target: T2, Alpha-1B adrenergic receptor (Rattus norvegicus) (UniProt P15823); assay: Antagonistic activity at ADRA1B in rat spleen; assay type: functional, tissue-based; outline: as §1
T2 sequence (whole entry): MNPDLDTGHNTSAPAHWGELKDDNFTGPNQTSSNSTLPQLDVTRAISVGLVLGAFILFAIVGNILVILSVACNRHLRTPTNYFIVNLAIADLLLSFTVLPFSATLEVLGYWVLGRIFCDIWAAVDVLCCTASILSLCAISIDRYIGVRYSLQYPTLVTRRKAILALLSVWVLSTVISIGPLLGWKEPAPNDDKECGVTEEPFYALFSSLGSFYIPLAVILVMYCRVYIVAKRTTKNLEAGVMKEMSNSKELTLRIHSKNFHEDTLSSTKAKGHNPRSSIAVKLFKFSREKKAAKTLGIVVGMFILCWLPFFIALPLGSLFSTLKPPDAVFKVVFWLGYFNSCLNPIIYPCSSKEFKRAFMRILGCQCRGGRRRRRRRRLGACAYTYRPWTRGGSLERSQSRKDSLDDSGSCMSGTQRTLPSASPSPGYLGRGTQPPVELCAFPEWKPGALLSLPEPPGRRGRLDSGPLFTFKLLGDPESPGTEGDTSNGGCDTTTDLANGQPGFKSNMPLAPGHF

[4] = target: D(1A) dopamine receptor (Homo sapiens, UniProt P21728); assay: Binding affinity to dopamine D1 receptor
Chain of D(1A) dopamine receptor (P21728 whole entry): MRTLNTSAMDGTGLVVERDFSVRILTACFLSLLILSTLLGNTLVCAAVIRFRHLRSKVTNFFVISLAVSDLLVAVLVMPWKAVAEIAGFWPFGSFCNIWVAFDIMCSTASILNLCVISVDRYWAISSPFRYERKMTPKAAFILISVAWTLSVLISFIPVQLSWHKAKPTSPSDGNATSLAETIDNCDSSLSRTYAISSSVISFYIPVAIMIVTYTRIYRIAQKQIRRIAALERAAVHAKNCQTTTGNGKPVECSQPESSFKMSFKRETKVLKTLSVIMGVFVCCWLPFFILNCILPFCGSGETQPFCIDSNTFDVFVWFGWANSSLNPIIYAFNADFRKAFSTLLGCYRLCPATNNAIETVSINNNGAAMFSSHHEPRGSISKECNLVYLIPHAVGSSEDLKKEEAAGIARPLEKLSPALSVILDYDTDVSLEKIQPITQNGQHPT

Compound | Ratio Ki [1] | pKb [2] | pKb [3] | Ki [4] [nM]
O=c1[nH]c2[nH]c(-c3ccc(Cl)cc3)cc2c(=O)n1CCN1CCN(c2ccccc2Cl)CC1 | 573 | 6.41 | 6.64 | 544
COc1ccc(-c2cc3c(=O)n(CCN4CCN(c5ccccc5Cl)CC4)c(=O)[nH]c3[nH]2)cc1 | 65 | 7.48 | 8.03 | 272
Cc1ccc(-c2cc3[nH]c(=O)n(CCN4CCN(c5ccccc5Cl)CC4)c(=O)c3[nH]2)cc1 | > 500 | 6.72 | 6.37 | > 10000
Cc1ccc(-c2cc3c(=O)n(CCN4CCN(c5ccccc5Cl)CC4)c(=O)[nH]c3[nH]2)cc1 | 155 | 7.25 | 7.5 | 389
